Experimental data: ChEMBL document CHEMBL1143613, “Neurosteroid analogues. 10. The effect of methyl group substitution at the C-6 and C-7 positions on the GABA modulatory and anesthetic actions of (3alpha,5alpha)- and (3alpha,5beta)-3-hydroxypregnan-20-one” (J Med Chem, 2005)

What was measured:
[1] = target: T1, GABA-A receptor; alpha-1/beta-2/gamma-2 (Rattus norvegicus) (UniProt P18508+P62813+P63138); assay: Ratio of currents mediated by rat Alpha-1-beta-2-gamma-2L GABA-A receptor expressed in Xenopus oocytes at 1.0 uM in presence of 2 uM GABA; format: cell-based; details: Oocyte
Procedure, shortened: (§1)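 Rat α1β2γ2L GABAA receptors expressed in Xenopus oocytes. Test compound at 0.1, 1 or 10 µM was co-applied with 2 µM GABA, the control GABA concentration. The value is the ratio of current with compound to current without it. At least four oocytes per concentration, with standard error of the mean.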

[2] = Dose required for measuring the loss of righting reflex (LRR) in Xenopus laevis tadpoles; format: functional
Procedure, shortened: (§2)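 Xenopus laevis tadpoles scored for loss of swimming (LSR) or righting (LRR) response. 10 animals were used at each of five or more concentrations. Error given as standard error of the mean.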

[3] = target: T1, GABA-A receptor; alpha-1/beta-2/gamma-2 (Rattus norvegicus); assay: Ratio of currents mediated by rat Alpha-1-beta-2-gamma-2L GABA-A receptor expressed in Xenopus oocytes at 10 uM in presence of 2 uM GABA; format: cell-based; details: Oocyte; procedure, shortened: as §1
[4] = target: GABA-A receptor; anion channel; assay: Displacement of [35S]TBPS from picrotoxin site of GABA-A receptor of rat brain membranes; format: cell membranes, Membrane
[5] = target: T1, GABA-A receptor; alpha-1/beta-2/gamma-2 (Rattus norvegicus); assay: Ratio of currents mediated by rat Alpha-1-beta-2-gamma-2L GABA-A receptor expressed in Xenopus oocytes at 10 uM in the absence of GABA; format: cell-based; details: Oocyte
Procedure, shortened: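 Direct gating on rat α1β2γ2L GABAA receptors in Xenopus oocytes. Compound at 10 µM was applied with no GABA. The value is the compound-only current divided by the current from 2 µM GABA alone. At least four oocytes, with standard error of the mean.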

[6] = target: T1, GABA-A receptor; alpha-1/beta-2/gamma-2 (Rattus norvegicus); assay: Ratio of currents mediated by rat Alpha-1-beta-2-gamma-2L GABA-A receptor expressed in Xenopus oocytes at 0.1 uM in presence of 2 uM GABA; format: cell-based; details: Oocyte; procedure, shortened: as §1
[7] = Dose required for measuring loss of swimming reflex (LSR) in Xenopus laevis tadpoles; format: functional; procedure, shortened: as §2

SMILES	Ratio [1]	ED50 [2] [nM]	Ratio [3]	IC50 [4] [nM]	Ratio [5]	Ratio [6]	ED50 [7] [nM]
CC(=O)[C@H]1CC[C@H]2[C@@H]3C[C@H](C)[C@@H]4C[C@H](O)CC[C@]4(C)[C@H]3CC[C@]12C	1.02	2660	2.51	3080	0.15	0.96	5500
CC(=O)[C@H]1CC[C@H]2[C@@H]3[C@@H](C)C[C@@H]4C[C@H](O)CC[C@]4(C)[C@H]3CC[C@]12C	–	1360	–	1240	–	–	5500
CC(=O)[C@H]1CC[C@H]2[C@@H]3C[C@@H](C)[C@@H]4C[C@H](O)CC[C@]4(C)[C@H]3CC[C@]12C	4.36	400	22.5	45	0.62	1.48	550
CC(=O)[C@H]1CC[C@H]2[C@@H]3C[C@H](C)[C@H]4C[C@H](O)CC[C@]4(C)[C@H]3CC[C@]12C	1.17	1400	3.24	2940	0.06	1.01	8900
CC(=O)[C@H]1CC[C@H]2[C@@H]3CC[C@@H]4C[C@H](O)CC[C@]4(C)[C@H]3CC[C@]12C	2.82	60	9.77	–	0.06	1.2	300
CC(=O)[C@H]1CC[C@H]2[C@@H]3C[C@@H](C)[C@H]4C[C@H](O)CC[C@]4(C)[C@H]3CC[C@]12C	7.7	510	10	5.7	0.59	2.5	1050
CC(=O)[C@H]1CC[C@H]2[C@@H]3[C@H](C)C[C@H]4C[C@H](O)CC[C@]4(C)[C@H]3CC[C@]12C	–	2680	–	5990	–	–	5500
CC(=O)[C@H]1CC[C@H]2[C@@H]3[C@H](C)C[C@@H]4C[C@@H](O)CC[C@]4(C)[C@H]3CC[C@]12C	–	1250	–	10800	–	–	10000
CC(=O)[C@H]1CC[C@H]2[C@@H]3CC[C@H]4C[C@H](O)CC[C@]4(C)[C@H]3CC[C@]12C	3.89	420	9.65	–	0.37	1.26	5500
CC(=O)[C@H]1CC[C@H]2[C@@H]3[C@@H](C)C[C@H]4C[C@H](O)CC[C@]4(C)[C@H]3CC[C@]12C	–	1340	–	1240	–	–	5500
CC(=O)[C@H]1CC[C@H]2[C@@H]3[C@H](C)C[C@@H]4C[C@H](O)CC[C@]4(C)[C@H]3CC[C@]12C	–	1670	–	1040	–	–	5500
CC(=O)[C@H]1CC[C@H]2[C@@H]3[C@H](C)C[C@H]4C[C@@H](O)CC[C@]4(C)[C@H]3CC[C@]12C	–	1630	–	–	–	–	5500
